Results from different studies.
Target: Serine/threonine-protein kinase 17B (STK17B, Homo sapiens, UniProt O94768)
One construct used (O94768 1-372): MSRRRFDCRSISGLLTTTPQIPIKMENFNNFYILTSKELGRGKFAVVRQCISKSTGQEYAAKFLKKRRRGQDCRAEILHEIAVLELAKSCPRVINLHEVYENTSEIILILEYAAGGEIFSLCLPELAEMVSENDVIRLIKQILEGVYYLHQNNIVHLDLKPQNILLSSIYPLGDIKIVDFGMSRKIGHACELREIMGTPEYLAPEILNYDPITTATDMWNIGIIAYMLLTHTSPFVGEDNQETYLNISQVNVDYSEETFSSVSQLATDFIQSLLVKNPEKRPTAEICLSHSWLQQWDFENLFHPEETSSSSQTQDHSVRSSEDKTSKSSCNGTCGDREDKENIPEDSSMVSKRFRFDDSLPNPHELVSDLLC

Structure (SMILES) | read-out | method | tested at | remaining binding [%]
COc1ncc2cc3ccccc3nc2c1C#N | cell-free assay | competition with immobilised ligand | 5 µM | 100
CCCCN(CCCC)C(=O)CN1C[C@H](c2cc(OC)c3c(c2)OCO3)[C@@H](C(=O)O)[C@@H]1CC(C)(C)CCC | cell-free assay | competition with immobilised ligand | 1 µM | 100
C[C@@H](c1ccc(-n2cnc3c(N)ncnc32)cc1)N1CCc2nn(C)c(Cc3ccccc3)c2C1=O | binding | competition with immobilised ligand | 0.1 µM | 100
CN([C@@H]1CCc2c(CC(=O)O)c3cc(S(C)(=O)=O)ccc3n2C1)S(=O)(=O)c1ccc(F)cc1 | cell-free assay | competition with immobilised ligand | 1 µM | 85
FC(F)(F)Oc1cccc(-c2cnc3ccc(-c4ccncc4)nn23)c1 | cell-free assay | competition with immobilised ligand | 5 µM | 85
CN(C)c1nccc(-c2cnc3ncccn23)n1 | binding |  | 1 µM | 100
CNC(=O)[C@@H]1CC[C@@H](n2c(-c3ccc4cnccc4c3)nc3ccc(C(=O)NCc4cccc(C(N)=O)c4)cc32)C1 | binding | competition with immobilised ligand | 1 µM | 99
Cc1noc([C@H]2C[C@@H](c3ccc(C(F)(F)F)cc3)CN(C(=O)N3CCS(=O)(=O)C3)C2)n1 | cell-free assay | competition with immobilised ligand | 1 µM | 100
O=C(c1ccc(Nc2ncc(Cl)c(-c3ccc(Cl)s3)n2)cc1)N1CCC(N2CCCC2)CC1 | binding | competition with immobilised ligand | 1 µM | 2.7
CN(C)c1nccc(-c2cnn3ncccc23)n1 | binding |  | 1 µM | 100
CN(C)C(=O)Cn1cc(-c2nc(C3(c4ccc(-c5cnc(N)nc5)cc4)CC3)no2)cn1 | cell-free assay | competition with immobilised ligand | 1 µM | 100
CN(C)c1ncc(F)c(-c2cnn3ncccc23)n1 | binding |  | 1 µM | 87
O=C(c1ccc(Nc2ncc(Cl)c(-c3cc4ccccc4s3)n2)cc1)N1CCC(N2CCCC2)CC1 | binding | competition with immobilised ligand | 1 µM | 0
Cc1cnn2ncc(-c3ccnc(N(C)C)n3)c2c1 | binding |  | 1 µM | 100
CCCOc1ccc([C@H]2[C@H](C(=O)O)[C@@H](c3ccc4c(c3)OCO4)CN2CC(=O)Nc2c(CC)cccc2CC)cc1 | cell-free assay | competition with immobilised ligand | 1 µM | 91
N[C@@H]1CCN(c2nccc(-c3cnn4ncccc34)n2)C1 | binding |  | 1 µM | 100
O=C(Nc1c[nH]nc1C(=O)NC1CCNCC1)c1cc(F)cc(F)c1 | binding | competition with immobilised ligand | 1 µM | 100
Cn1cc(Cl)c2c(Oc3c(F)cc(Nc4cc(Cl)nc(N)n4)cc3F)ccnc21 | cell-free assay | competition with immobilised ligand | 0.1 µM | 84
c1cnn2ncc(-c3ccnc(N4CCC45COC5)n3)c2c1 | binding |  | 1 µM | 100
CNC(=O)Nc1ccc2c(c1)[C@@]1(CC2)OC(=O)N(CC(=O)N(Cc2ccc(F)cc2)[C@@H](C)C(F)(F)F)C1=O | cell-free assay | competition with immobilised ligand | 1 µM | 77
O=C(NCCCN1CCOCC1)c1ccc(Nc2ncc(Cl)c(-c3ccc(Cl)s3)n2)cc1 | binding | competition with immobilised ligand | 1 µM | 0.45
C[C@H]1CCN(c2nccc(-c3cnn4ncccc34)n2)C1 | binding |  | 1 µM | 93
